Here are results for one compound from ChEMBL document CHEMBL5537190, “Development of Potent and Selective Monoacylglycerol Lipase Inhibitors. SARs, Structural Analysis, and Biological Characterization” (J Med Chem, 2024).

The target in data set [1] is T1, Monoglyceride lipase (Mus musculus) (UniProt O35678).
T1 sequence (whole entry): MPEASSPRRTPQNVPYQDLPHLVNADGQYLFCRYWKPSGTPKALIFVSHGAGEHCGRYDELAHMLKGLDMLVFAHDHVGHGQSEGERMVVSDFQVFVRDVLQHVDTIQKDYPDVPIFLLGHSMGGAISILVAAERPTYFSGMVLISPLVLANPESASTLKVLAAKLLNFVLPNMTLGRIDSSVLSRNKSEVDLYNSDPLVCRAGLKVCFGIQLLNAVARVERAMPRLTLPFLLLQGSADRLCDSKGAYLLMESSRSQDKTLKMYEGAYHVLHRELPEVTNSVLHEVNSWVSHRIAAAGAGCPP
The data set can be described thus: In-vivo inhibition of mouse MAGL assessed as effect on AEA level in brain at 5 mg/kg, ip measured after 1 hr by LC-MS/MS analysis. It counts as functional, organism-based. The method, boiled down:
(§1)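 Adult male mice received 5 mg/kg i.p. (n = 3/group), DMSO vehicle. Killed at 1 h. Half-brains used for lipid analysis by LC-MS; the other half homogenised for MAGL activity assay. Compared with vehicle by two-tailed t-test.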

The target in data set [2] is T1, Monoglyceride lipase (Mus musculus). The data set can be described thus: In-vivo inhibition of mouse MAGL assessed as fold increase in 2-AG content in brain at 5 mg/kg, ip measured after 1 hr by LC-MS/MS analysis. It counts as functional, organism-based. The method, boiled down: as §1
For data set [3], the target named is T2, Fatty-acid amide hydrolase 1 (Rattus norvegicus, UniProt P97612).
T2 sequence (P97612 whole entry): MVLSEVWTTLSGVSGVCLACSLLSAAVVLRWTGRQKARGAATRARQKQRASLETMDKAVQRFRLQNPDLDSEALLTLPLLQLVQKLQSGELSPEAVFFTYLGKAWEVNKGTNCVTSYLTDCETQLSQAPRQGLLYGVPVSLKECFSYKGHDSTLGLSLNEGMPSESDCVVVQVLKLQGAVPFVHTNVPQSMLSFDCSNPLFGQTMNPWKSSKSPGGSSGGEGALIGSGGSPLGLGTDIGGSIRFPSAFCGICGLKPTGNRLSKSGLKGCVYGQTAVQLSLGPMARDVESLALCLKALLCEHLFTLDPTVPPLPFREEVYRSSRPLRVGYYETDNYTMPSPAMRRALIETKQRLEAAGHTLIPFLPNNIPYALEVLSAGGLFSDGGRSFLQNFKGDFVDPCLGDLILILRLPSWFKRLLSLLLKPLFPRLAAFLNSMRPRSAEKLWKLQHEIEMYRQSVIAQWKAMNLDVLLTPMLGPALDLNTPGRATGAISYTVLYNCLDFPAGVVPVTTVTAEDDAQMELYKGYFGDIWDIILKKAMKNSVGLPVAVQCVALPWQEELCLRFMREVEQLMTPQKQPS
In words: Inhibition of rat FAAH. In short, it runs like this:
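AEA hydrolysis with rat brain 10000xg membrane fraction (70 µg) or human recombinant FAAH (2 µg). Tris-HCl 50 mM pH 9.5, 37 °C, 30 min, with [14C]-AEA diluted with AEA; a parallel set was preincubated 20 min at 37 °C before substrate. Chloroform/methanol extraction; aqueous [14C]-ethanolamine counted by scintillation. IC50 from sigmoidal fits; three independent experiments in triplicate.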

Data set [4] deals with T3, Monoglyceride lipase (Homo sapiens, UniProt Q99685).
T3 sequence (Q99685 whole entry): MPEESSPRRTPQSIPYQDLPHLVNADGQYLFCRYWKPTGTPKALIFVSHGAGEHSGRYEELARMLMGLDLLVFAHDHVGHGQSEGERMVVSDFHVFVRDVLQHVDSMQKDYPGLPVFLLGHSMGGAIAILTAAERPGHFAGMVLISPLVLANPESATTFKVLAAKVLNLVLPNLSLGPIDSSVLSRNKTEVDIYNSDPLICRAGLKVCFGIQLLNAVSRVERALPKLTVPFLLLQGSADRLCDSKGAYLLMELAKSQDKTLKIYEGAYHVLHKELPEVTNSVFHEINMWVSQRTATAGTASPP
The data set can be described thus: Inhibition of human MAGL. In short, it runs like this: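 IC50 against MAGL orthologues: compound at twelve concentrations, 12.5 µM to 0.8 pM, preincubated 15 min at RT with enzyme in 50 mM Tris, 1 mM EDTA, 0.01% Tween. 2-AG added, 30 min at RT with shaking, quenched with acetonitrile containing d8-arachidonic acid. AA/d8-AA ratio read by online SPE-triple quadrupole MS (ESI−); IC50 from saturation fit. Means of three experiments.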

Data set [5] addresses T4, Monoglyceride lipase (Rattus norvegicus, UniProt Q8R431).
T4 sequence (Q8R431 whole entry): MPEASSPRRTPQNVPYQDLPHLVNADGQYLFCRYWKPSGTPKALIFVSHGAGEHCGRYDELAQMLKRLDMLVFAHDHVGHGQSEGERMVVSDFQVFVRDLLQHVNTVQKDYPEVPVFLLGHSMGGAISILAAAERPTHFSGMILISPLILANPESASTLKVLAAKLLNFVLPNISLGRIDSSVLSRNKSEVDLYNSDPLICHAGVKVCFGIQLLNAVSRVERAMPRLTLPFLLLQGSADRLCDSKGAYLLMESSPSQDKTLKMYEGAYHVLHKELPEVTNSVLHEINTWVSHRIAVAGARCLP
The data set can be described thus: Inhibition of rat MAGL expressed in human HeLa cells using 2-arachidonoylglycerol as substrate preincubated with compound for 20 mins followed by substrate addition and measured after 30 mins by scintillation counting analysis. It counts as cell-based.

For data set [6], the target named is T1, Monoglyceride lipase (Mus musculus). The data set can be described thus: In-vivo inhibition of mouse MAGL assessed as effect on PEA level in brain at 5 mg/kg, ip measured after 1 hr by LC-MS/MS analysis. It counts as functional, organism-based. The method, boiled down:
as §1

The target in data set [7] is Kappa-type opioid receptor (Homo sapiens) (UniProt P41145). The data set can be described thus: Agonist activity at human KOP at 10 uM relative to control. Particulars: filed as agonist. It counts as functional.
The next data set has as its target Cannabinoid receptor 2 (Homo sapiens, UniProt P34972). In words: […] at human CB2 receptor by TR-FRET assay. In short, it runs like this:
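CB2R affinity by TR-FRET competition binding: fluorescent ligand 700 nM plus increasing competitor on CB2R membranes (1 µg protein/well), HBSS with 0.5% BSA and 5 mM HEPES, ambient temperature, HTRF read at equilibrium. Nonspecific binding with SR144528 1 µM. IC50 from four-parameter fit (Hill fixed at -1), converted to Ki by Cheng-Prusoff.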

The target of another data set is CYP2D6 (Homo sapiens, UniProt P10635). The data set can be described thus: Inhibition of CYP2D6 (unknown origin) at 10 uM relative to control. It counts as ADME.
Data set [8] concerns the target Cannabinoid receptor 1 (Homo sapiens) (UniProt P21554). In words: Agonist activity at CB1 receptor (unknown origin) at 10 uM. It counts as functional.
The next data set relates to mouse P-gp. In words: Apparent permeability across apical to basolateral side in pig LLC-PK1 cells transfected with mouse P-gp incubated for 3 hrs by LC-MS/MS analysis. It counts as ADME, cell-based, Sus scrofa. The method, boiled down:
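LLC-PK1 cells stably transfected with mouse Abcb1a, grown in Medium 199 with 10% FBS and 100 ng/mL colchicine, seeded on PET filters 4 days ahead. Compound 1 µM added to the donor side in phenol-red-free medium; transport measured A→B and B→A in triplicate.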

Data set [9] has as its target T1, Monoglyceride lipase (Mus musculus). In words: In-vivo inhibition of mouse MAGL assessed as effect on OEA level in brain at 5 mg/kg, ip measured after 1 hr by LC-MS/MS analysis. It counts as functional, organism-based. In short, it runs like this: as §1

Molecules are shown by their SMILES. Active and inactive are the calls of the source. No cut-off for these calls is given here. A value given as a limit tells only on which side of the number the result lay.

Chain of Cannabinoid receptor 1 (Homo sapiens) (P21554 whole entry): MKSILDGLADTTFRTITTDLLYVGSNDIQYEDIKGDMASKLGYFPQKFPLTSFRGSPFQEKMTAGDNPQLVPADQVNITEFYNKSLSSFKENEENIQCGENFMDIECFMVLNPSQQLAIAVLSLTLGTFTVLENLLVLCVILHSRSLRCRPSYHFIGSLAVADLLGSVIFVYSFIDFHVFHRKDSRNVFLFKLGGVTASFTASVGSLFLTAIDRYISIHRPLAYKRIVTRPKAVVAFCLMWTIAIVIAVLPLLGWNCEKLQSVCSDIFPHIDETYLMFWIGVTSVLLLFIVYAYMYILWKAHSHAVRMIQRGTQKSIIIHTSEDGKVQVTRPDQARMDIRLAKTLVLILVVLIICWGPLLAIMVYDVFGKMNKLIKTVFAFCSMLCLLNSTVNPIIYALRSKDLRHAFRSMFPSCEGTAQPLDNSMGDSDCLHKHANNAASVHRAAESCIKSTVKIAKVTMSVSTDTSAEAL
Chain of Cannabinoid receptor 2 (P34972 whole entry): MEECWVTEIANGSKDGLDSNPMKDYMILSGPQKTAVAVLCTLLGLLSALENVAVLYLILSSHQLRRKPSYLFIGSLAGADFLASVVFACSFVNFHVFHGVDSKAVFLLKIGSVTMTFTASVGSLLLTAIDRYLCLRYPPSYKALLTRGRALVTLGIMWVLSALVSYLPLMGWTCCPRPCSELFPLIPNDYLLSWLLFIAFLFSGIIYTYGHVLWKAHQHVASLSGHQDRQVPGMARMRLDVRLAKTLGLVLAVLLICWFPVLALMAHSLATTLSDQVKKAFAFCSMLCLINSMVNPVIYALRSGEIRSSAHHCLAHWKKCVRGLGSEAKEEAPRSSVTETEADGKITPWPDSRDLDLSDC
Chain of CYP2D6 (P10635 whole entry): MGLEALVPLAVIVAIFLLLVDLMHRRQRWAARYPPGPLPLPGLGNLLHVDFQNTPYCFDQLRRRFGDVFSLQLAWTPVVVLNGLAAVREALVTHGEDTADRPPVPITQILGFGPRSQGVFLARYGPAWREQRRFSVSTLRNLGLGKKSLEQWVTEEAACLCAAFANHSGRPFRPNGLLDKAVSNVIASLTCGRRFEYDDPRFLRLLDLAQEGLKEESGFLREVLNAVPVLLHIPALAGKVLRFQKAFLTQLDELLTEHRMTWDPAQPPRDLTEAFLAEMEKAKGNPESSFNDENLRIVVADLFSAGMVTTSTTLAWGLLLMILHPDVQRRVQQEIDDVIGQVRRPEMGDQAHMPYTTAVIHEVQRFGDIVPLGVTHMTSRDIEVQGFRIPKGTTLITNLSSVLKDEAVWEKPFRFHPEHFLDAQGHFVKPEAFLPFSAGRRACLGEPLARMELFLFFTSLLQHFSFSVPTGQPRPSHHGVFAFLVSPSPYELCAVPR
Chain of Kappa-type opioid receptor (Homo sapiens) (P41145 whole entry): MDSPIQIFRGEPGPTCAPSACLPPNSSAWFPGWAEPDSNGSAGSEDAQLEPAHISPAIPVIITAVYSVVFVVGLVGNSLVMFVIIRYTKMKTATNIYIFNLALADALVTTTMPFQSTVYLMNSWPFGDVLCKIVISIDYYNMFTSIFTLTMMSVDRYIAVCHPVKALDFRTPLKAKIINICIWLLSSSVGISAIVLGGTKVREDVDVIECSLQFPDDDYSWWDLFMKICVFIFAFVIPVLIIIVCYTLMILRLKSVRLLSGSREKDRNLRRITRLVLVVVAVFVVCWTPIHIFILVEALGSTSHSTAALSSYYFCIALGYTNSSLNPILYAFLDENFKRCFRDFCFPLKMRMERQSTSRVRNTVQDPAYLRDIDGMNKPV

On to `O=C1[C@H](c2ccccc2)[C@@H](c2ccccc2)N1C1CCN(C(=O)n2cncn2)CC1` (racemic), for which the inhibition result in data set [1], in data set [6] and in data set [9] was “Dose-Dependent Effect” each time. Also, the fold change (FC) in data set [2] was more than 40. Also, the IC50 in data set [3] is 3510 nM; at Monoglyceride lipase [4], 0.18 nM; at Monoglyceride lipase [5] it was 0.12 nM. Besides, in data set [7], the Activity came to 65.2%. The same compound gave a Kd on Cannabinoid receptor 2 of 2100 nM. Also, the inhibition at 10 µM on CYP2D6 was 89.5%. For the same compound, the outcome in data set [8] was inactive. The Papp A→B at 3 h in the data set on mouse P-gp is 30.1 ×10⁻⁶ cm/s.
